The values below come from ChEMBL document CHEMBL1132658, “Second-generation peptidomimetic inhibitors of protein farnesyltransferase demonstrating improved cellular potency and significant in vivo efficacy” (J Med Chem, 1999).

One may read the AUC as concentration integrated over time. In general, half-life refers to how long it takes for the measured level to halve. Usually IC50 stands for the concentration at which inhibition is half-maximal.

Data set [1] is described as follows: Area under the curve during systemic administration. In kind it is ADME. Also noted: concentration or dose not given beside the values. The settings on record: other: systemic administration.
Data set [2] can be described thus: Biological half-life in the rat. Type of data set: ADME, organism-based. Particulars: in vivo. In a few lines:
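Half-life determined after intravenous dosing in rats.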

Data set [3] concerns the target Protein farnesyltransferase (Bos taurus, UniProt P29702+P49355). Briefly: In vitro inhibition of farnesyltransferase purified from bovine brain using scintillation proximity assay. (In general: SPA uses beads or plates that emit light when radiolabelled molecules are held near them.)
Data set [4] deals with NIH3T3. Briefly: In Vitro inhibition of Ha-Ras procession by using subconfluent NIH3T3 ras-transformed cells. In kind it is functional. Particulars: Mus musculus, read-out: ED50 (the source's name).
The nature of data set [5]: Portal vein area under the curve after intraduodenal administration. Further details: concentration or dose not given beside the values.

In the case of `CSCC[C@H](NC(=O)c1ccc(CN(Cc2cc(F)cc(F)c2)c2cccnc2)cc1-c1ccccc1C)C(=O)O`, the AUC stood at 140 ng·h/mL in data set [1] and 3560 ng·h/mL in data set [5]. Moreover, the half-life in data set [2] was 60 min. In data set [3], 1.4 nM corresponded to half-maximal inhibition (IC50). The EC50 in data set [4] was determined as 50 nM.

As to `CSCC[C@H](NC(=O)c1ccc(CN(Cc2ccccc2)c2cnccn2)cc1-c1ccccc1C)C(=O)O`, the AUC in data set [1] came out at 900 ng·h/mL; in data set [5], 1800 ng·h/mL. This compound also showed a half-life in data set [2] below 24 min. The compound also gave an IC50 in data set [3] of 0.8 nM. Besides, in data set [4], the EC50 amounted to 50 nM.

In turn, `CSCC[C@H](NC(=O)c1ccc(CN(C(=O)c2ccccc2)c2cccnc2)cc1-c1ccccc1C)C(=O)O` had an IC50 in data set [3] of 53 nM. Also, the EC50 in data set [4] is above 1000 nM.

In the case of `CSCC[C@H](NC(=O)c1ccc(CN(CC2CCCCC2)c2cccnc2)cc1-c1ccccc1C)C(=O)O`, the AUC in data set [1] worked out at 100 ng·h/mL; in data set [5] it was 1000 ng·h/mL. In addition, the half-life in data set [2] was below 24 min. Also, the IC50 in data set [3] stood at 0.1 nM. For the same compound, the EC50 in data set [4] was 10 nM.

On to `CSCC[C@H](NC(=O)c1ccc(CN(Cc2cc(F)cc(F)c2)c2ccccc2)cc1-c1ccccc1C)C(=O)O`, for which the AUC came to 10800 ng·h/mL in data set [1] and 14300 ng·h/mL in data set [5]. Also, the half-life in data set [2] is 114 min. Further, the IC50 in data set [3] worked out at 0.4 nM. For the same compound, the EC50 in data set [4] turned out to be 1000 nM.

Consider `CSCC[C@H](NC(=O)c1ccc(CN(C(=O)Cc2ccccc2)c2cccnc2)cc1-c1ccccc1C)C(=O)O`, for which, in data set [3], it took 39 nM to reach half-maximal inhibition (IC50). The EC50 in data set [4] is above 1000 nM.

`CSCC[C@H](NC(=O)c1cc(Cc2ccccc2)c(COc2cccnc2)cc1-c1ccccc1C)C(=O)O` showed an IC50 in data set [3] of 1 nM. The EC50 in data set [4] is above 1000 nM.

In data set [3], `CCCCCc1cc(C(=O)N[C@@H](CCSC)C(=O)O)c(-c2ccccc2C)cc1COc1cccnc1` displayed an IC50 of 2 nM. Moreover, the EC50 in data set [4] stood at 1000 nM.

As to `CSCC[C@H](NC(=O)c1ccc(CN(c2cccnc2)S(=O)(=O)c2ccccc2)cc1-c1ccccc1C)C(=O)O`, inhibition in data set [3] was half-maximal at 7 nM (IC50).

`CCc1cc(C(=O)N[C@@H](CCSC)C(=O)O)c(-c2ccccc2C)cc1COc1cccnc1` yielded an IC50 in data set [3] of 11 nM. Moreover, in data set [4], the EC50 is below 10000 nM.

`CSCC[C@H](NC(=O)c1cc(-c2cccs2)c(COc2cccnc2)cc1-c1ccccc1C)C(=O)O` came in with an IC50 in data set [3] of 510 nM.

For `CSCC[C@H](NC(=O)c1ccc(CN(Cc2ccccc2)c2cncc(F)c2)cc1-c1ccccc1C)C(=O)O`, the AUC in data set [1] is 400 ng·h/mL; in data set [5], 2400 ng·h/mL. This compound registered a half-life in data set [2] below 24 min. In data set [3], this compound gave an IC50 of 0.1 nM. The EC50 in data set [4] turned out to be 30 nM.

For `CSCC[C@H](NC(=O)c1ccc(CN(Cc2ccccc2)c2cncnc2)cc1-c1ccccc1C)C(=O)O`, the AUC in data set [1] worked out at 20 ng·h/mL; in data set [5], 10400 ng·h/mL. Besides, the half-life in data set [2] is 30 min. The compound further displayed an IC50 in data set [3] of 0.4 nM. For the same compound, the EC50 in data set [4] is 90 nM.

Regarding `CSCC[C@H](NC(=O)c1ccc(CN(Cc2ccccc2)Cc2cncs2)cc1-c1ccccc1C)C(=O)O`, the AUC in data set [1] is 1600 ng·h/mL; in data set [5] it was 3200 ng·h/mL. In data set [2], the half-life was below 24 min. Besides, the midpoint of inhibition in data set [3], the IC50, lay at 0.4 nM. Further, the EC50 in data set [4] was 300 nM.

In data set [3], `CSCC[C@H](NC(=O)c1ccc(CNc2cccnc2)cc1-c1ccccc1C)C(=O)O` returned a concentration for half-maximal inhibition (IC50) of 0.4 nM. Besides, the EC50 in data set [4] amounted to 3000 nM.

`CSCC[C@H](NC(=O)c1ccc(CN(Cc2ccccc2)Cc2nccs2)cc1-c1ccccc1C)C(=O)O`: the IC50 in data set [3] turned out to be 7 nM. For the same compound, the EC50 in data set [4] was above 1000 nM.

As for `CSCC[C@H](NC(=O)c1cc(-c2cc(Cl)cc(Cl)c2)c(COc2cccnc2)cc1-c1ccccc1C)C(=O)O`, the IC50 in data set [3] was found to be 95 nM.

As for `CSCC[C@H](NC(=O)c1cc(CCc2ccccc2)c(COc2cccnc2)cc1-c1ccccc1C)C(=O)O`, the IC50 in data set [3] was 0.5 nM. Also, in data set [4], the EC50 is 1000 nM.

In the case of `CSCC[C@H](NC(=O)c1cc(CC2CCCCC2)c(COc2cccnc2)cc1-c1ccccc1C)C(=O)O`, half-maximal inhibition in data set [3] (IC50) was put at 12 nM. Besides, the EC50 in data set [4] is 1000 nM.

Take `CSCC[C@H](NC(=O)c1ccc(CN(Cc2ccccc2)c2cccnc2)cc1-c1ccccc1C)C(=O)O`: the AUC in data set [1] worked out at 500 ng·h/mL; in data set [5], 3000 ng·h/mL. This compound had a half-life in data set [2] of 49.8 min. Moreover, the IC50 in data set [3] amounted to 0.1 nM. In data set [4], the EC50 came out at 13 nM.

`CSCC[C@H](NC(=O)c1cc(CC(C)C)c(COc2cccnc2)cc1-c1ccccc1C)C(=O)O` came in with an IC50 in data set [3] of 29 nM. The EC50 in data set [4] is above 10000 nM.

Consider `CSCC[C@H](NC(=O)c1ccc(COc2cccnc2)cc1-c1ccccc1C)C(=O)O`, for which the EC50 in data set [4] was found to be 400 nM.

`CCCCc1cc(C(=O)N[C@@H](CCSC)C(=O)O)c(-c2ccccc2C)cc1COc1cccnc1` came in with a half-maximal inhibitory concentration (IC50) in data set [3] of 11 nM.

On to `CSCC[C@H](NC(=O)c1ccc(CN(Cc2ccccc2)c2ccccc2)cc1-c1ccccc1C)C(=O)O`, for which the AUC in data set [1] was 600 ng·h/mL; in data set [5], 1900 ng·h/mL. This compound showed a half-life in data set [2] of 48 min. The compound further registered an IC50 in data set [3] of 1.4 nM. The EC50 in data set [4] came to 400 nM.

Turning to `CSCC[C@H](NC(=O)c1ccc(CN(Cc2cc(F)cc(F)c2)Cc2cncs2)cc1-c1ccccc1C)C(=O)O`, the AUC came out at 300 ng·h/mL in data set [1] and 2400 ng·h/mL in data set [5]. Further, the half-life in data set [2] was 67.8 min. This compound had an IC50 in data set [3] of 0.2 nM. In data set [4], the EC50 came to 500 nM.

Consider `CSCC[C@H](NC(=O)c1cc(-c2ccc(C)cc2)c(COc2cccnc2)cc1-c1ccccc1C)C(=O)O`, for which it took 370 nM to reach half-maximal inhibition in data set [3] (IC50).

In data set [3], `CSCC[C@H](NC(=O)c1ccc(CN(Cc2ccccc2)Cc2cscn2)cc1-c1ccccc1C)C(=O)O` showed an IC50 of 16 nM. Further, the EC50 in data set [4] was above 1000 nM.
